According to ChEMBL document CHEMBL4196214, “Inhibition of p53-Murine Double Minute 2 (MDM2) Interactions with 3,3'-Spirocyclopentene Oxindole Derivatives” (J Med Chem, 2018):
Calls of active or inactive are those of the source. The calls are words filed in the database; no cut-off is given here.

What was measured:
[1] = target: Tumour suppressor p53/oncoprotein Mdm2 (Homo sapiens, UniProt Q00987); test: Inhibition of human MDM2 (1 to 125 residues) and p53 (unknown origin) interaction pre-incubated for 20 mins before peptide-2-biot addition and measured after 3 hrs by HTRF assay; type: protein assay
Chain of Tumour suppressor p53/oncoprotein Mdm2 (P04637 whole entry, the tested form may be a part): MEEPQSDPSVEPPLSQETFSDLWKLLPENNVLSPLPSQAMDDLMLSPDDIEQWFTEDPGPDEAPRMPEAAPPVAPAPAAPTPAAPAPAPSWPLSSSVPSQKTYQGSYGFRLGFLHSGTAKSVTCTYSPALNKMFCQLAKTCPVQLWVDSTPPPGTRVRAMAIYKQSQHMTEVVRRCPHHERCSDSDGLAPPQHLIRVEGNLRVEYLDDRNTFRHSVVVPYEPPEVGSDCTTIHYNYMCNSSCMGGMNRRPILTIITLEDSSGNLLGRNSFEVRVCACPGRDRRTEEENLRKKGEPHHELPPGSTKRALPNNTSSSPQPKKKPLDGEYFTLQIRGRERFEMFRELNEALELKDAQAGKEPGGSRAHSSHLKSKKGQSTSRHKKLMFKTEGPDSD
Chain of Tumour suppressor p53/oncoprotein Mdm2 (Q00987 whole entry, the tested form may be a part): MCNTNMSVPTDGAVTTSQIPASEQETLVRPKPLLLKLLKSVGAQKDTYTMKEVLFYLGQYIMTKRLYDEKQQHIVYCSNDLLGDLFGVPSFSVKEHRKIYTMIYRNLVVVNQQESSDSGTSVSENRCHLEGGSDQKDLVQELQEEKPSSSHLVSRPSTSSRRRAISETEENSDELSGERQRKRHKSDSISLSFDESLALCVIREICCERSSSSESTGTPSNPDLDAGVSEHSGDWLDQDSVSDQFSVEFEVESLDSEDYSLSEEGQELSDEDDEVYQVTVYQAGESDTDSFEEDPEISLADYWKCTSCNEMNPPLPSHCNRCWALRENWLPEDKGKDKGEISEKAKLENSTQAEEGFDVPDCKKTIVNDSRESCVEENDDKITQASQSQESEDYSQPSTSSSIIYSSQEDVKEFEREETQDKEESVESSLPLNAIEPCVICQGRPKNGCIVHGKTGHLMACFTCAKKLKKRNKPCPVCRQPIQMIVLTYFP

HCT-116 [2] = test: Antiproliferative activity against human HCT116 cells expressing wild type p53 incubated for 72 hrs by MTS assay; type: functional, cell-based; details: HCT-116, 72 h
Method in brief: (§1)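 Cells treated with compound for 72 h; IC50 fitted to polynomial curves from three separate experiments, reported as average with standard deviation. HCT116 p53 −/− is an isogenic p53 knockout line. H1299 carries a homozygous partial deletion of the p53 gene and expresses no p53 protein.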

HCT-116 [3] = test: Antiproliferative activity against p53 -/- human HCT116 cells incubated for 72 hrs by MTS assay; type: functional, cell-based; details: HCT-116, 72 h; method in brief: as §1
NCI-H1299 = test: Antiproliferative activity against p53 -/- human NCI-H1299 cells incubated for 72 hrs by MTS assay; type: functional, cell-based; details: NCI-H1299, 72 h; method in brief: as §1
SJSA-1 = test: Antiproliferative activity against human SJSA1 cells expressing wild type p53 incubated for 72 hrs by MTS assay; type: functional, cell-based; details: SJSA-1, 72 h; method in brief: as §1
[4] = target: T1, Tumour suppressor p53/oncoprotein Mdm2 (Homo sapiens) (UniProt P04637+Q00987); test: Inhibition of MDM2/p53 interaction in human HCT116 cells deficient in p53 assessed as increase in p21 protein levels at 10 uM incubated for 6 hrs by Western blot method; type: cell-based
T1 sequence (P04637 whole entry, looked up): as the sequence (P04637 whole entry, the tested form may be a part) above
T1 sequence (Q00987 whole entry, looked up): as the sequence (Q00987 whole entry, the tested form may be a part) above
Method in brief: (§2)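 HCT116 cells, p53 +/+ and isogenic p53 −/−, treated with compound at 10 μM for 6 h. Lysates probed by Western blot for p53, MDM2 and p21 protein levels. Actin served as the loading control.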

[5] = target: T1, Tumour suppressor p53/oncoprotein Mdm2 (Homo sapiens); test: Inhibition of MDM2/p53 interaction in human HCT116 cells expressing wild type p53 assessed as increase in p21 protein levels at 10 uM incubated for 6 hrs by Western blot method; type: cell-based; method in brief: as §2
[6] = target: T1, Tumour suppressor p53/oncoprotein Mdm2 (Homo sapiens); test: Inhibition of MDM2/p53 interaction in human HCT116 cells expressing wild type p53 assessed as increase in MDM2 protein levels at 10 uM incubated for 6 hrs by Western blot method; type: cell-based; method in brief: as §2
[7] = target: T1, Tumour suppressor p53/oncoprotein Mdm2 (Homo sapiens); test: Inhibition of MDM2/p53 interaction in human HCT116 cells deficient in p53 assessed as increase in MDM2 protein levels at 10 uM incubated for 6 hrs by Western blot method; type: cell-based; method in brief: as §2
[8] = target: T1, Tumour suppressor p53/oncoprotein Mdm2 (Homo sapiens); test: Inhibition of MDM2/p53 interaction in human HCT116 cells deficient in p53 assessed as increase in p53 activation at 10 uM incubated for 6 hrs by Western blot method; type: cell-based; method in brief: as §2
[9] = target: T1, Tumour suppressor p53/oncoprotein Mdm2 (Homo sapiens); test: Inhibition of MDM2/p53 interaction in human HCT116 cells expressing wild type p53 assessed as increase in p53 activation at 10 uM incubated for 6 hrs by Western blot method; type: cell-based; method in brief: as §2

CC(C)(C)CC1C=C(C(=O)O)C(c2cccc(Cl)c2F)C12C(=O)Nc1cc(Cl)ccc12 (stereo in doubt; (-)-8')
IC50 [1]: 0.538 µM

CC(C)(C)C[C@@H]1C=C(C(=O)Nc2ccc(C(=O)O)cc2)[C@H](c2cccc(Cl)c2F)[C@]12C(=O)Nc1cc(Cl)ccc12 (racemic)
IC50 [1]: 0.35 µM

CC(C)(C)C[C@@H]1C=C(C(=O)NCCN2CCOCC2)[C@H](c2cccc(Cl)c2F)[C@]12C(=O)Nc1cc(Cl)ccc12 (racemic)
IC50 (HCT-116 [2]): 4.84 µM
IC50 [1]: 0.033 µM
IC50 (HCT-116 [3]): > 20 µM
IC50 (NCI-H1299): > 20 µM
IC50 (SJSA-1): 7.5 µM

CC(C)(C)C[C@@H]1C=C(C(=O)N[C@H]2CC[C@H](O)CC2)[C@H](c2cccc(Cl)c2F)[C@]12C(=O)Nc1cc(Cl)ccc12 (racemic)
IC50 [1]: 0.619 µM

CC(C)(C)CC1C=C(C(=O)Nc2ccc(C(=O)O)cc2)C(c2cccc(Cl)c2F)C12C(=O)Nc1cc(Cl)ccc12 (single isomer, unassigned; (-))
IC50 [1]: 1.04 µM

CC(C)(C)CC1C=C(C(=O)O)C(c2cccc(Cl)c2F)C12C(=O)Nc1cc(Cl)ccc12 (single isomer, unassigned; (+)) [listing 1 of 2 here]
IC50 (HCT-116 [2]): 11.6 µM
IC50 [1]: 0.0031 µM
IC50 (HCT-116 [3]): > 20 µM
IC50 (NCI-H1299): > 20 µM
IC50 (SJSA-1): 7.8 µM

CC(C)(C)C[C@H]1C=C(C(=O)NCCN2CCOCC2)[C@@H](c2cccc(Cl)c2F)[C@]12C(=O)Nc1cc(Cl)ccc12 (racemic)
IC50 [1]: 3.68 µM

CC(C)(C)CC1C=C(C(=O)NC2CC(C)(O)C2)C(c2cccc(Cl)c2F)C12C(=O)Nc1cc(Cl)ccc12 (single isomer, unassigned; (-))
IC50 [1]: 3.03 µM

CC(C)(C)CC1C=C(C(=O)NCCN2CCOCC2)C(c2cccc(Cl)c2F)C12C(=O)Nc1cc(Cl)ccc12 (single isomer, unassigned; (+)) [listing 1 of 2 here]
IC50 (HCT-116 [2]): 2.92 µM
IC50 [1]: 0.0237 µM
IC50 (HCT-116 [3]): > 20 µM
IC50 (NCI-H1299): 9.73 µM
IC50 (SJSA-1): 0.96 µM

CC(C)(C)CC1C=C(C(=O)NCCN2CCOCC2)C(c2cccc(Cl)c2F)C12C(=O)Nc1cc(Cl)ccc12 (single isomer, unassigned; (-))
IC50 [1]: 1.14 µM

COc1ccc(C2=N[C@@H](c3ccc(Cl)cc3)[C@@H](c3ccc(Cl)cc3)N2C(=O)N2CCNC(=O)C2)c(OC(C)C)c1 [NUTLIN-3]
IC50 (HCT-116 [2]): 1.3 µM
IC50 (HCT-116 [3]): > 20 µM
IC50 (NCI-H1299): 10.4 µM
IC50 (SJSA-1): 1.44 µM

CC(C)(C)CC1C=C(C(=O)O)C(c2cccc(Cl)c2F)C12C(=O)Nc1cc(Cl)ccc12 (single isomer, unassigned; (+)) [listing 2 of 2 here]
inhibition [4]: inactive
inhibition [5]: Active
inhibition [6]: Active
inhibition [7]: inactive
inhibition [8]: inactive
inhibition [9]: Active

CC(C)(C)C[C@@H]1C=C(C(=O)N[C@H]2C[C@@](C)(O)C2)[C@H](c2cccc(Cl)c2F)[C@]12C(=O)Nc1cc(Cl)ccc12 (racemic)
IC50 [1]: 1.26 µM

CC(C)(C)C[C@@H]1C=C(C(=O)O)[C@H](c2cccc(Cl)c2F)[C@]12C(=O)Nc1cc(Cl)ccc12 (racemic)
IC50 (HCT-116 [2]): 10.5 µM
IC50 [1]: 0.0101 µM
IC50 (HCT-116 [3]): > 20 µM
IC50 (NCI-H1299): > 20 µM
IC50 (SJSA-1): 7.44 µM

CC(C)(C)CC1C=C(C(=O)NC2CCC(O)CC2)C(c2cccc(Cl)c2F)C12C(=O)Nc1cc(Cl)ccc12 (single isomer, unassigned; (+))
IC50 [1]: 0.303 µM

CC(C)(C)CC1C=C(C(=O)NC2CC(C)(O)C2)C(c2cccc(Cl)c2F)C12C(=O)Nc1cc(Cl)ccc12 (single isomer, unassigned; (+))
IC50 [1]: 0.712 µM

CC(C)(C)C[C@@H]1C=C(C(=O)NCCN2CCOCC2)[C@@H](c2cccc(Cl)c2F)[C@]12C(=O)Nc1cc(Cl)ccc12 (racemic)
IC50 [1]: 3.38 µM

CC(C)(C)CC1C=C(C(=O)Nc2ccc(C(=O)O)cc2)C(c2cccc(Cl)c2F)C12C(=O)Nc1cc(Cl)ccc12 (single isomer, unassigned; (+))
IC50 [1]: 0.655 µM

CC(C)(C)C[C@H]1C=C(C(=O)NCCN2CCOCC2)[C@H](c2cccc(Cl)c2F)[C@]12C(=O)Nc1cc(Cl)ccc12 (racemic)
IC50 [1]: 0.739 µM

CC(C)(C)CC1C=C(C(=O)NC2CCC(O)CC2)C(c2cccc(Cl)c2F)C12C(=O)Nc1cc(Cl)ccc12 (single isomer, unassigned; (-))
IC50 [1]: 3.72 µM

CC(C)(C)CC1C=C(C(=O)NCCN2CCOCC2)C(c2cccc(Cl)c2F)C12C(=O)Nc1cc(Cl)ccc12 (single isomer, unassigned; (+)) [listing 2 of 2 here]
inhibition [4]: inactive
inhibition [5]: Active
inhibition [6]: Active
inhibition [7]: inactive
inhibition [8]: inactive
inhibition [9]: Active
